Data as given in publication PMC4646424 (Journal of medicinal chemistry, 2015).
Where two headings read alike, the source gives them in different places.

Experiments:
[1] = Particle formation by dynamic light scattering; assay type: physicochemical; details: for DLS detected (concentration at which particles were detected) / DLS particle radius: dynamic light scattering; for DLS particle radius: at the concentration detected
How it was run: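 Particle formation was measured by dynamic light scattering following an earlier published method, with each test compound in buffer both without and with 0.01% Triton X-100. Read-outs were scattering intensity and average particle radius. For selected compounds, critical aggregation concentration was found by tracking scattering intensity as concentration rose, using three independent experiments. Forming aggregator-type particles was a required criterion.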

[2] = target: monoamine oxygenase B (MAOB); details: read-out: Inhibition of MAOB; cited from earlier work
AmpC β-lactamase = AmpC β-lactamase (Escherichia coli, UniProt P00811); assay: AmpC β-lactamase inhibition with and without Triton X-100; assay type: biochemical; details: for IC50: 1% DMSO
How it was run: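 AmpC β-lactamase activity was measured following an earlier published method, with final DMSO at 1% in all samples. Concentration-response curves were run with and without 0.01% Triton X-100. Where detergent fully reversed inhibition, only the highest inhibitor concentration was tested. Values are means of duplicate samples from two independent experiments. Detergent-sensitive inhibition with IC50 better than 100 µM was one criterion for classing a compound as an aggregator.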

[3] = target: cholesterol ester transferase protein (CETP); details: read-out: Inhibition of CETP; cited from earlier work
[4] = cited from earlier work; for Known aggregator status: previously reported
[5] = read-out: AmpC IC50 no Triton, no Triton X-100
[6] = read-out: AmpC IC50 plus Triton, plus 0.01% Triton X-100

Chain of AmpC β-lactamase (P00811 20-377): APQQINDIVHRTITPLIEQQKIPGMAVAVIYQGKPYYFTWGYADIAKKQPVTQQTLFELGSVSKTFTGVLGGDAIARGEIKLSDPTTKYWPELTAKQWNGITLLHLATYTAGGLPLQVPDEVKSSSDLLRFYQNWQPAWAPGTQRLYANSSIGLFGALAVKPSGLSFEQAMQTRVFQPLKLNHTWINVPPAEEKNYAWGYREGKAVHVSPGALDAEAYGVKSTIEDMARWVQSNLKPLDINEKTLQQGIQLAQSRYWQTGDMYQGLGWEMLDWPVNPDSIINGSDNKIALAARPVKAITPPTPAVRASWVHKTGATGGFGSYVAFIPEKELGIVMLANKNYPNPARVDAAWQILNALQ

SMILES | DLS detected (concentration at which particles were detected) [1] [µM] | DLS particle radius [1] [nm] | IC50 (AmpC β-lactamase; [5]) [µM] | IC50 (AmpC β-lactamase; [6]) [µM] | further results
COc1ccc2c(=O)cc(-c3ccc(C)cc3)oc2c1 [CHEMBL17052] | – | – | – | – | Colloid formation by DLS ([1]; up to concentrations of at least 200 µM (Table 2)): does not form colloids; IC50 [2]: 11.3 µM
Nc1sc2c(c1C(=O)c1ccc(Cl)cc1)CCCC2 [CHEMBL57997] | 21 | 270 | 12.7 | > 100 | –
Cc1ccccc1OCC(=O)Nc1ccc(-c2nc3cc(Cl)ccc3o2)cc1 [CHEMBL261275] | 4 | 2312 | 7 | > 100 | IC50 [3]: 21 µM; Effect of 0.01% Triton X-100 on β-lactamase inhibition (AmpC β-lactamase; addition of 0.01% Triton X-100): fully abrogated
Cc1ccc(-c2noc(CN(C(=O)C(c3ccccc3)c3ccccc3)C(C)C)n2)cc1 [CHEMBL1304694] | 20 | 456 | 8 | > 100 | –
Cc1cc(NS(=O)(=O)c2ccc(NC(=O)COc3c(C)cc(Br)cc3C)cc2)no1 [CHEMBL1333273] | 100 | 49 | 146 | > 400 | –
CCOC(=O)c1c(-c2ccc(C)o2)csc1NC(=O)CSc1ncn[nH]1 [CHEMBL1347854] | 10 | 115 | 29 | > 100 | –
C=CCOC(=O)c1[nH]c2c(c1C)C(=O)CC(c1ccco1)C2 (stereo not shown) [CHEMBL1359872] | 10 | 405 | 10 | > 100 | –
COc1ccc(OC(C)C(=O)N(C)Cc2nc(-c3ccc(OC)cc3)no2)cc1 (stereo not shown) [CHEMBL1508601] | 100 | 62 | 235 | > 400 | –
CN(CCC#N)C(=O)c1cc2c(s1)-c1ccccc1SC2 [CHEMBL1565380] | 100 | 71 | 184 | > 400 | –
CC(=O)c1c(O)c(C)c(O)c(Cc2c(O)c3c(c(C(=O)/C=C/c4ccccc4)c2O)OC(C)(C)C=C3)c1O [Rottlerin] | – | – | – | – | Known aggregator status [4]: known aggregator at micromolar concentrations
C[C@]12CC[C@@H]3c4ccc(O)cc4C[C@@H](CCCCCCCCC[S+]([O-])CCCC(F)(F)C(F)(F)F)[C@H]3[C@@H]1CC[C@@H]2O (stereo partly shown) [fulvestrant] | – | – | – | – | Known aggregator status [4]: strong aggregators
CNC(=O)c1cc(Oc2ccc(NC(=O)Nc3ccc(Cl)c(C(F)(F)F)c3)cc2)ccn1 [sorafenib] | – | – | – | – | CAC (critical aggregation concentration) ([4]; in biochemical buffer and in cell culture): 3.5 µM; Known aggregator status [4]: strong aggregators
